In series [1] the target is T1, Membrane-bound lytic murein transglycosylase B (Escherichia coli (strain K12), UniProt P41052).
T1 sequence (P41052 whole entry): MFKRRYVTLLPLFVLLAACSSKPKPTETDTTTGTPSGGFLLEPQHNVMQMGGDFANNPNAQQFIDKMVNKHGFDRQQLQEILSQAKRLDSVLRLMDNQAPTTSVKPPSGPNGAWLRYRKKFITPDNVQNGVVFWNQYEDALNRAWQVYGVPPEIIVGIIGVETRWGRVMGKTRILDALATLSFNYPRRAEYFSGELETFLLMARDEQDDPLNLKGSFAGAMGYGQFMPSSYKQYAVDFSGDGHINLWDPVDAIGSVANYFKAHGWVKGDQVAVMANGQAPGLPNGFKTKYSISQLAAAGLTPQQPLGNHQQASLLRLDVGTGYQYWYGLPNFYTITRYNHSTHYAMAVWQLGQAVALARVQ
Nature of the series: Binding affinity to Escherichia coli K12 MG1655 His6x-tagged MltB lytic transglycosylase assessed as intrinsic fluorescence of tryptophan and/or tyrosine residues of enzyme. Further details: species or system Escherichia coli K-12. The procedure, abridged:
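MltB at 0.25 μM in 50 mM HEPES pH 7.6, 0.20 M NaCl, Brij-35, titrated with aliquots of 42 mM aqueous compound stock; equilibrated at 25 °C with stirring after each addition. Emission read at 334.06 nm (excitation 280 nm, scan 290-450 nm), corrected for dilution. Kd from fit to one-site saturation model, with or without a non-specific binding term.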

In another series the target is Beta-hexosaminidase (Pseudomonas aeruginosa (strain ATCC 15692 / PAO1 / 1C / PRS 101 / LMG12228), UniProt Q9HZK0). As to the kind of experiment: Competitive inhibition of Pseudomonas aeruginosa PAO1 NagZ using PNP-GlcNAc as substrate assessed as release of 4-nitrophenolate ion after 4 mins by spectrophotometric analysis. The procedure, abridged: (§1)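 His-tagged NagZ, purified by Ni-affinity, at 40 nM in PBS pH 7.4 (500 µL reaction). Substrate was PNP-GlcNAc at 0.1–1 mM. 4-Nitrophenolate release was followed at 400 nm for 4 min at 25 °C, in triplicate.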

Series [2] addresses Beta-hexosaminidase (Pseudomonas aeruginosa (strain ATCC 15692 / PAO1 / 1C / PRS 101 / LMG12228)) (UniProt Q9HZK0). Nature of the series: Inhibition of Pseudomonas aeruginosa PAO1 NagZ using PNP-GlcNAc as substrate assessed as release of 4-nitrophenolate ion after 4 mins by spectrophotometric analysis. The procedure, abridged: as §1
Series [3] can be described thus: Activity at NagZ expressed in Escherichia coli BL21 DE3 after 35 mins by HPLC analysis.
A short description of series [4]: Ratio of Kcat to Km for NagZ expressed in Escherichia coli BL21 DE3 after 35 mins by HPLC analysis.
Substrate in series [5]: CO[C@@H]1O[C@H](CO)[C@@H](O[C@@H]2O[C@H](CO)[C@@H](O)[C@H](O)[C@H]2NC(C)=O)[C@H](O[C@H](C)C(=O)N[C@@H](C)C(=O)N[C@H](CCC(=O)N[C@@H](CCC[C@@H](N)C(=O)O)C(=O)N[C@H](C)C(=O)N[C@H](C)C(=O)O)C(=O)O)[C@H]1NC(C)=O
Nature of the series: Activity at Pseudomonas aeruginosa PAO1 NagZ after 35 mins by HPLC analysis. The procedure, abridged:
(§2)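 His-tagged NagZ (pET28a, expressed in E. coli BL21 star (DE3), Ni-affinity purified) at 40 nM in PBS pH 7.4. Substrate was GlcNAc-anhMurNAc-pentapeptide or GlcNAc-MurNAc-pentapeptide at 0.15–0.9 mM, 25 °C, 35 min. Reactions were stopped with two volumes of 0.075% TFA. Substrate and product were quantified by C18 reversed-phase HPLC against an internal standard (Nα,Nε-diacetyl-L-Lys-D-Ala-D-Ala).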

Substrate in series [6]: CO[C@@H]1O[C@H](CO)[C@@H](O[C@@H]2O[C@H](CO)[C@@H](O)[C@H](O)[C@H]2NC(C)=O)[C@H](O[C@H](C)C(=O)N[C@@H](C)C(=O)N[C@H](CCC(=O)N[C@@H](CCC[C@@H](N)C(=O)O)C(=O)N[C@H](C)C(=O)N[C@H](C)C(=O)O)C(=O)O)[C@H]1NC(C)=O
As to the kind of experiment: Ratio of Kcat to Km for Pseudomonas aeruginosa PAO1 NagZ after 35 mins by HPLC analysis. The procedure, abridged:
as §2

Active and inactive are the calls of the source. No cut-off for these calls is given here.

Take `CC(=O)N[C@H]1CN[C@H](CO)[C@@H](O)[C@@H]1O`: in series [1], the equilibrium dissociation constant (Kd) (usually the free concentration of one partner at which half of the binding sites on the other are occupied at equilibrium, for simple one-to-one binding) amounted to 174 µM. For the same molecule, the Ki (usually the equilibrium dissociation constant of an inhibitor or competing ligand from its target) on Beta-hexosaminidase came out at 0.3 µM.
For `CC(=O)N[C@H]1CN[C@H](CO)[C@@H](O)[C@@H]1O[C@H](C)C(=O)O`, the Kd in series [1] was 1000 µM. Also, the Ki on Beta-hexosaminidase was 51 µM. Further, in series [2], the inhibition entry is “Active”.
For the molecule `CC(=O)N[C@H]1[C@H](O[C@H]2[C@H](O[C@H](C)C(=O)N[C@@H](C)C(=O)N[C@H](CCC(=O)N[C@@H](CCC[C@@H](N)C(=O)O)C(=O)N[C@H](C)C(=O)N[C@H](C)C(=O)O)C(=O)O)[C@@H](NC(C)=O)[C@@H]3OC[C@H]2O3)O[C@H](CO)[C@@H](O)[C@@H]1O`, in series [3], the Km – broadly, the concentration of substrate that gives half-maximal velocity – was determined as 104 µM and the kcat (usually the maximal rate divided by the concentration of active sites) turned out to be 6.6 s⁻¹. Besides, the kcat/Km in series [4] came to 6.3 ×10⁴ /M/s.
Consider `CC(=O)N[C@H]1CN[C@H](CO)[C@@H](O)[C@@H]1O[C@H](C)C(=O)N[C@@H](C)C(=O)N[C@H](CCC(=O)O)C(=O)O`, for which the Kd in series [1] amounted to 1010 µM. Further, the Ki on Beta-hexosaminidase was 33 µM. Further, the inhibition entry in series [2] was “Active”.
As to `CC(=O)N[C@H]1CN[C@H](CO)[C@@H](O)[C@@H]1O[C@H](C)C(=O)N[C@@H](C)C(=O)O`, the dissociation constant Kd in series [1] was found to be 189 µM. Besides, the Ki at Beta-hexosaminidase stood at 35 µM. The inhibition result in series [2] was “Active”.

B1: Beta-hexosaminidase (Pseudomonas aeruginosa (strain ATCC 15692 / PAO1 / 1C / PRS 101 / LMG12228)), Q9HZK0 (protein)
chain: MQGSLMLDIGGTWLTAEDRQILRHPEVGGLIIFARNIEHPAQVRELCAAIRAIRPDLLLAVDQEGGRVQRLRQGFVRLPAMRAIADNPNAEELAEHCGWLMATEVQAVGLDLSFAPVLDLDHQRSAVVGSRAFEGDPERAALLAGAFIRGMHAAGMAATGKHFPGHGWAEADSHVAIPEDARSLEEIRRSDLVPFARLAGQLDALMPAHVIYPQVDPQPAGFSRRWLQEILRGELKFDGVIFSDDLSMAGAHVVGDAASRIEAALAAGCDMGLVCNDRASAELALAALQRLKVTPPSRLQRMRGKGYANTDYRQQPRWLEALSALRAAQLID
B1: in series [5], the Km was determined as 165 µM and the turnover number (kcat) is 0.77 s⁻¹. Moreover, in series [6], the kcat/Km was 0.5 ×10⁴ /M/s.

The values are drawn from ChEMBL document CHEMBL2046337, “Inhibitors for Bacterial Cell-Wall Recycling” (ACS Med Chem Lett, 2012).
